Experimental data taken from ChEMBL document CHEMBL2021762, “Derivatives of 8-hydroxyquinoline--antibacterial agents that target intra- and extracellular Gram-negative pathogens” (Bioorg Med Chem Lett, 2012).
≈ marks a conversion by molar mass, not a printed value. Where “and” joins values, the source holds several entries; their conditions need not be identical. Identical values can stand only once. Calls of active or inactive are those of the source. No cut-off for these calls is given here.

Legend:
[1] = tested on: Yersinia pseudotuberculosis; assay: Inhibition of type 3 secretion in Yersinia pseudotuberculosis at 10 uM by reporter gene assay
In short: (§1)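 Y. pseudotuberculosis T3S-linked reporter-gene screen, luminescence read on filter-based plate reader; compounds added from DMSO solutions. Tested at 10, 20, 50 and 100 µM, expressed as percent inhibition. EC50 taken from dose-response curves. Activity also checked with detergent present to exclude aggregation.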

[2] = tested on: Yersinia pseudotuberculosis; assay: Inhibition of type 3 secretion in Yersinia pseudotuberculosis at 20 uM by reporter gene assay; in short: as §1
[3] = tested on: Yersinia pseudotuberculosis; assay: Inhibition of type 3 secretion in Yersinia pseudotuberculosis at 50 uM by reporter gene assay; in short: as §1
[4] = tested on: Yersinia pseudotuberculosis; assay: Inhibition of type 3 secretion in Yersinia pseudotuberculosis at 100 uM by reporter gene assay; in short: as §1
Chlamydia trachomatis [5] = assay: Antibacterial activity against Chlamydia trachomatis infected in HeLa cells at 50 uM up to 6 hrs; type: functional, organism-based
[6] = Cytotoxicity against human HeLa cells assessed as cell viability at 2 time MIC; type: cell-based; details: read-out: Activity
Chlamydia trachomatis [7] = assay: Antibacterial activity against Chlamydia trachomatis infected in HeLa cells; type: functional
In short: (§2)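 HeLa cells infected with C. trachomatis […] and incubated with compound in a dilution series, with a DMSO-treated control. Chlamydial inclusions are immunostained green and HeLa cells counterstained red. Inclusion size and number and HeLa cell morphology are judged by fluorescence microscopy. MIC is read from the absence of visible inclusions.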

[8] = target: Tyrosine-protein phosphatase YopH (Yersinia pseudotuberculosis serotype I (strain IP32953)) (UniProt P08538); assay: Inhibition of Yersinia pseudotuberculosis phosphatase activity of secreted YopH at 10 uM
Sequence of Tyrosine-protein phosphatase YopH (Yersinia pseudotuberculosis serotype I (strain IP32953)) (P08538 whole entry): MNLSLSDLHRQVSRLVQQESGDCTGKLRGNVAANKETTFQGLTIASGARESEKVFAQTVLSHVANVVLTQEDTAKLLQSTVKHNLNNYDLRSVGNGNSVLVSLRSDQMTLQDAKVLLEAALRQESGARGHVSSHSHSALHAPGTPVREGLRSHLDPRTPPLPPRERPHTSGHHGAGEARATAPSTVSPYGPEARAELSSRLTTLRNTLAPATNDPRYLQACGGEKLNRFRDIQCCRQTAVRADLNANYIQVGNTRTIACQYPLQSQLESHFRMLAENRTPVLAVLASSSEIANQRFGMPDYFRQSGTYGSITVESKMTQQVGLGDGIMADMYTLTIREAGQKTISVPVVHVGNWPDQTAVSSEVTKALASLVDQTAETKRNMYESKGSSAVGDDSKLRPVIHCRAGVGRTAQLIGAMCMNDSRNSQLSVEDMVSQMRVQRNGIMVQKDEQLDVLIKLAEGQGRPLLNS
In short: (§3)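 Phosphatase activity of YopH secreted by Y. pseudotuberculosis, measured at 10, 20, 50 and 100 µM; expressed as percent inhibition. Some runs used HCl salt form.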

[9] = target: Tyrosine-protein phosphatase YopH (Yersinia pseudotuberculosis serotype I (strain IP32953)) (UniProt P08538); assay: Inhibition of Yersinia pseudotuberculosis phosphatase activity of secreted YopH at 20 uM; in short: as §3
[10] = target: Tyrosine-protein phosphatase YopH (Yersinia pseudotuberculosis serotype I (strain IP32953)) (UniProt P08538); assay: Inhibition of Yersinia pseudotuberculosis phosphatase activity of secreted YopH at 50 uM; in short: as §3
[11] = target: Tyrosine-protein phosphatase YopH (Yersinia pseudotuberculosis serotype I (strain IP32953)) (UniProt P08538); assay: Inhibition of Yersinia pseudotuberculosis phosphatase activity of secreted YopH at 100 uM; in short: as §3
[12] = (§4) Inhibition of type 3 secretion in Yersinia pseudotuberculosis by reporter gene assay; in short: as §1
[13] = tested on: Yersinia pseudotuberculosis; assay: as §4; in short: as §1
[14] = target: Tyrosine-protein phosphatase YopH (Yersinia pseudotuberculosis serotype I (strain IP32953)) (UniProt P08538); assay: Inhibition of Yersinia pseudotuberculosis phosphatase activity of secreted YopH; in short: as §3
[15] = tested on: Yersinia pseudotuberculosis; assay: Antibacterial activity against wild type Yersinia pseudotuberculosis infected in mouse J774 cells assessed as increase of host cell viability at 3.1 to 25 uM; type: functional, organism-based
In short: (§5)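 J774 macrophages infected with Y. pseudotuberculosis, wild-type (pIB102) or T3S-deficient mutant (pIB604); uninfected control included. Viability read with CalceinAM fluorescence (green conversion in healthy cells). 100% = uninfected cells given DMSO alone.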

[16] = tested on: Yersinia pseudotuberculosis; assay: Antibacterial activity against T3S deficient Yersinia pseudotuberculosis infected in mouse J774 cells assessed as increase of host cell viability at 3.1 to 25 uM; type: functional, organism-based; in short: as §5
J774 = assay: Cytotoxicity against mouse J774 cells assessed as cell viability at 3.1 to 25 uM; type: cell-based; details: j774, 25 µM
Chlamydia trachomatis [17] = assay: Antibacterial activity against Chlamydia trachomatis infected in HeLa cells at 100 uM up to 6 hrs; type: functional, organism-based
Chlamydia trachomatis [18] = assay: Antibacterial activity against Chlamydia trachomatis infected in HeLa cells assessed as reduction of inclusions size at 1.56 uM by fluorescence microscopy analysis; type: functional, organism-based; in short: as §2
HeLa [19] = assay: Cytotoxicity against human HeLa cells assessed as visible inclusions by fluorescence microscopy; type: cell-based; in short: as §2
HeLa [20] = assay: Cytotoxicity against human HeLa cells assessed as change in morphology by fluorescence microscopy; type: cell-based; in short: as §2

Row | Structure (SMILES) | inhibition [1] | inhibition [2] | inhibition [3] | inhibition [4] | other results
1 | Oc1c(CN2CCN(c3ccccc3)CC2)cc(Cl)c2cccnc12 | inactive | inactive | 14% and 22% | – | –
2 | COc1ccccc1N1CCN(Cc2cc([N+](=O)[O-])c3cccnc3c2O)CC1 | inactive | 25% | 77% | 85% | –
3 | Oc1c(CN2CCCCC2)cc(Cl)c2cccnc12 | inactive | inactive | 8% | 12% | –
4 | COc1c(CN2CCN(c3ccccc3)CC2)cc(Cl)c2cccnc12 | inactive | inactive | inactive | inactive | –
5 | COc1c(CN2CCN(c3ccccc3)CC2)cc(Br)c2cccnc12 | inactive | inactive | inactive | inactive | –
6 | O=[N+]([O-])c1ccc(O)c(CN2CCN(c3ccccc3)CC2)c1 | inactive | inactive | inactive | inactive | –
7 | CN1CCN(Cc2cc(Cl)c3cccnc3c2O)CC1 | inactive | inactive | inactive | 48% | –
8 | O=[N+]([O-])c1cc(CN2CCC(c3ccccc3)C2)c(O)c2ncccc12 (racemic) | 54% | 79% | 95% | 98% | Activity (Chlamydia trachomatis [5]): inactive; viability [6]: 92.1%; MIC (Chlamydia trachomatis [7]): 12.5 µM (≈ 4.37 µg/mL); inhibition [8]: 47%; inhibition [9]: 64%; inhibition [10]: 68%; inhibition [11]: 69%; EC50 [12]: 14.6 µM; inhibition [13]: Dose-dependent effect; inhibition [14]: Dose-dependent effect; Activity [15]: Active; Activity [16]: inactive; Activity (J774): Toxic
9 | O=[N+]([O-])c1cc(CN2CCN(c3ccc(F)cc3)CC2)c(O)c2ncccc12 | – | – | – | – | Activity (Chlamydia trachomatis [17]): inactive; viability [6]: 90.2%; MIC (Chlamydia trachomatis [7]): 3.13 µM (≈ 1.2 µg/mL); inhibition [8]: 17% and 38%; inhibition [9]: 56% and 66%; inhibition [10]: 88% and 81%; inhibition [11]: 94% and 83%; EC50 [12]: 6.24 µM; inhibition [13]: Dose-dependent effect; inhibition [14]: Dose-dependent effect; Activity [15]: Active; Activity [16]: inactive; Activity (J774): Toxic; Activity (Chlamydia trachomatis [18]): Active; Activity (HeLa [19]): Non-toxic; Activity (HeLa [20]): Non-toxic
